Test results published in ChEMBL document CHEMBL1821569, “Synthesis of novel 1,2,5-trisubstituted benzimidazoles as potential antitumor agents” (2011).

Tests used:
Format in all cases: functional
[1] = test system: OVCAR-5; test: Antitumor activity against human OVCAR5 cells after 48 hrs by SRB assay; conditions: OVCAR-5, 48 h
Procedure, shortened: (§1)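 NCI 60-cell-line secondary screen. Cells were exposed continuously to drug for 48 h at five concentration levels (100, 10, 1.0, 0.1 and 0.01). Growth was estimated by sulforhodamine B protein staining. GI50 is the concentration giving a 50% reduction in net protein increase versus untreated control cells over the incubation. TGI (total growth inhibition) and LC50 (50% cell kill) were also derived.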

[2] = test system: SK-OV-3; test: Antitumor activity against human SKOV3 cells after 48 hrs by SRB assay; conditions: SK-OV-3, 48 h; procedure, shortened: as §1
[3] = test system: SF-539; test: Antitumor activity against human SF539 cells after 48 hrs by SRB assay; conditions: SF-539, 48 h; procedure, shortened: as §1
[4] = test system: SN12C; test: Antitumor activity against human SN12C cells after 48 hrs by SRB assay; procedure, shortened: as §1
[5] = test system: PC-3; test: Antitumor activity against human PC3 cells after 48 hrs by SRB assay; conditions: PC-3, 48 h; procedure, shortened: as §1
[6] = test system: MDA-MB-468; test: Antitumor activity against human MDA-MB-468 cells after 48 hrs by SRB assay; conditions: MDA-MB-468, 48 h; procedure, shortened: as §1
[7] = test system: KM12; test: Antitumor activity against human KM12 cells after 48 hrs by SRB assay; conditions: KM12, 48 h; procedure, shortened: as §1
[8] = test system: HOP-92; test: Antitumor activity against human HOP92 cells after 48 hrs by SRB assay; conditions: HOP-92, 48 h; procedure, shortened: as §1
[9] = test system: K562; test: Antitumor activity against human K562 cells after 48 hrs by SRB assay; conditions: K562, 48 h; procedure, shortened: as §1
[10] = test system: U-251; test: Antitumor activity against human U251 cells after 48 hrs by SRB assay; conditions: U-251, 48 h
Procedure, shortened: (§2)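 NCI 60-cell-line secondary screen. Continuous 48 h exposure at five concentration levels. Cell growth estimated by sulforhodamine B protein staining. GI50 taken as the concentration giving 50% reduction in net protein increase relative to untreated control cells over the incubation. TGI (total growth inhibition) and LC50 (50% cell kill) were also derived.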

[11] = Antitumor activity against human Hs 578T cells after 48 hrs by SRB assay; procedure, shortened: as §1
[12] = test system: MDA-MB-231; test: Antitumor activity against human MDA-MB-231 cells after 48 hrs by SRB assay; conditions: MDA-MB-231, 48 h; procedure, shortened: as §1
[13] = test system: CAKI-1; test: Antitumor activity against human Caki1 cells after 48 hrs by SRB assay; conditions: CAKI-1, 48 h; procedure, shortened: as §1
[14] = test system: MDA-MB-435; test: Antitumor activity against human MDA-MB-435 cells after 48 hrs by SRB assay; conditions: MDA-MB-435, 48 h; procedure, shortened: as §1
[15] = test system: OVCAR-8; test: Antitumor activity against human OVCAR8 cells after 48 hrs by SRB assay; conditions: OVCAR-8, 48 h; procedure, shortened: as §1
[16] = test system: EKVX; test: Antitumor activity against human EKVX cells after 48 hrs by SRB assay; procedure, shortened: as §1
[17] = test system: SF-268; test: Antitumor activity against human SF268 cells after 48 hrs by SRB assay; conditions: SF-268, 48 h; procedure, shortened: as §1
[18] = test system: MOLT-4; test: Antitumor activity against human MOLT4 cells after 48 hrs by SRB assay; conditions: MOLT-4, 48 h; procedure, shortened: as §1
[19] = test system: TK-10; test: Antitumor activity against human TK10 cells after 48 hrs by SRB assay; conditions: TK-10, 48 h; procedure, shortened: as §2
[20] = test system: SNB-19; test: Antitumor activity against human SNB19 cells after 48 hrs by SRB assay; conditions: SNB-19, 48 h; procedure, shortened: as §1
[21] = test system: NCI/ADR-RES; test: Antitumor activity against human NCI/ADR-RES cells after 48 hrs by SRB assay; procedure, shortened: as §1
[22] = test system: HCT-116; test: Antitumor activity against human HCT116 cells after 48 hrs by SRB assay; conditions: HCT-116, 48 h; procedure, shortened: as §1
[23] = test system: NCI-H322M; test: Antitumor activity against human NCI-H322M cells after 48 hrs by SRB assay; procedure, shortened: as §1
[24] = test system: A549; test: Antitumor activity against human A549 cells after 48 hrs by SRB assay; conditions: A549, 48 h; procedure, shortened: as §1
[25] = test system: SR; test: Antitumor activity against human SR cells after 48 hrs by SRB assay; procedure, shortened: as §2
[26] = test system: UACC-62; test: Antitumor activity against human UACC62 cells after 48 hrs by SRB assay; conditions: UACC-62, 48 h; procedure, shortened: as §2
[27] = test system: HOP-62; test: Antitumor activity against human HOP62 cells after 48 hrs by SRB assay; conditions: HOP-62, 48 h; procedure, shortened: as §1
[28] = test system: A498; test: Antitumor activity against human A498 cells after 48 hrs by SRB assay; conditions: A498, 48 h; procedure, shortened: as §1
[29] = test system: OVCAR-4; test: Antitumor activity against human OVCAR4 cells after 48 hrs by SRB assay; conditions: OVCAR-4, 48 h; procedure, shortened: as §1
[30] = test system: SF-295; test: Antitumor activity against human SF295 cells after 48 hrs by SRB assay; conditions: SF-295, 48 h; procedure, shortened: as §1
[31] = test system: UACC-257; test: Antitumor activity against human UACC257 cells after 48 hrs by SRB assay; conditions: UACC-257, 48 h; procedure, shortened: as §2
[32] = read-out: LC50 (the source's name)

**Q.** With `COC(=O)c1ccc2c(c1)nc(-c1ccc(Cl)cc1)n2-c1cc(C(C)(C)C)[nH]n1` as the compound, how does the GI50 [1] read?
**A.** 12.9 µM

**Q.** What about the TGI [1] of the same compound?
**A.** 60.1 µM

**Q.** And the CC50 [1, 32]?
**A.** > 100 µM

**Q.** And the GI50 [2]?
**A.** 3.71 µM

**Q.** What about the TGI [2] of the same compound?
**A.** 31 µM

**Q.** What about the CC50 [2, 32] of the same compound?
**A.** > 100 µM

**Q.** And the GI50 [3]?
**A.** 2.54 µM

**Q.** What about the TGI [3] of the same compound?
**A.** 8.95 µM

**Q.** And the CC50 [3, 32]?
**A.** 0.521 µM

**Q.** What about the GI50 [4] of the same compound?
**A.** 4.34 µM

**Q.** What about the TGI [4] of the same compound?
**A.** 27.7 µM

**Q.** And the CC50 [4, 32]?
**A.** > 100 µM

**Q.** And the GI50 [5]?
**A.** 2.93 µM

**Q.** And the TGI [5]?
**A.** 15.7 µM

**Q.** And the CC50 [5, 32]?
**A.** > 100 µM

**Q.** And the GI50 [6]?
**A.** 2.4 µM

**Q.** And the TGI [6]?
**A.** 7.98 µM

**Q.** And the CC50 [6, 32]?
**A.** > 100 µM

**Q.** What about the GI50 [7] of the same compound?
**A.** 2.12 µM

**Q.** What about the TGI [7] of the same compound?
**A.** 6.07 µM

**Q.** What about the CC50 [7, 32] of the same compound?
**A.** > 100 µM

**Q.** What about the GI50 [8] of the same compound?
**A.** 1.15 µM

**Q.** What about the TGI [8] of the same compound?
**A.** 8.02 µM

**Q.** What about the CC50 [8, 32] of the same compound?
**A.** > 100 µM

**Q.** What about the GI50 [9] of the same compound?
**A.** 4.2 µM

**Q.** What about the TGI [9] of the same compound?
**A.** > 100 µM

**Q.** What about the CC50 [9, 32] of the same compound?
**A.** > 100 µM

**Q.** And the GI50 [10]?
**A.** 4.13 µM

**Q.** And the TGI [10]?
**A.** 22.7 µM

**Q.** And the CC50 [10, 32]?
**A.** > 100 µM

**Q.** And the GI50 [11]?
**A.** 1.72 µM

**Q.** What about the TGI [11] of the same compound?
**A.** 7.86 µM

**Q.** What about the CC50 [11, 32] of the same compound?
**A.** > 100 µM

**Q.** What about the GI50 [12] of the same compound?
**A.** 4.62 µM

**Q.** What about the TGI [12] of the same compound?
**A.** 27 µM

**Q.** And the CC50 [12, 32]?
**A.** > 100 µM

**Q.** What about the GI50 [13] of the same compound?
**A.** 2.25 µM

**Q.** And the TGI [13]?
**A.** 12.8 µM

**Q.** And the CC50 [13, 32]?
**A.** > 100 µM

**Q.** And the GI50 [14]?
**A.** 1.19 µM

**Q.** What about the TGI [14] of the same compound?
**A.** 5 µM

**Q.** And the CC50 [14, 32]?
**A.** 0.505 µM

**Q.** And the GI50 [15]?
**A.** 7.33 µM

**Q.** And the TGI [15]?
**A.** 58.2 µM

**Q.** And the CC50 [15, 32]?
**A.** > 100 µM

**Q.** And the GI50 [16]?
**A.** 3.06 µM

**Q.** What about the LC50 (50% cell kill) [16] of the same compound?
**A.** > 100 µM

**Q.** And the TGI [16]?
**A.** > 100 µM

**Q.** And the GI50 [17]?
**A.** 3.29 µM

**Q.** And the TGI [17]?
**A.** 17.8 µM

**Q.** And the CC50 [17, 32]?
**A.** > 100 µM

**Q.** And the GI50 [18]?
**A.** 5.48 µM

**Q.** And the LC50 (50% net cell kill) [18]?
**A.** > 100 µM

**Q.** And the TGI [18]?
**A.** > 100 µM

**Q.** What about the GI50 [19] of the same compound?
**A.** 6.94 µM

**Q.** And the TGI [19]?
**A.** > 100 µM

**Q.** What about the CC50 [19, 32] of the same compound?
**A.** > 100 µM

**Q.** And the GI50 [20]?
**A.** 4.31 µM

**Q.** What about the TGI [20] of the same compound?
**A.** > 100 µM

**Q.** What about the CC50 [20, 32] of the same compound?
**A.** > 100 µM

**Q.** What about the GI50 [21] of the same compound?
**A.** 2.72 µM

**Q.** What about the TGI [21] of the same compound?
**A.** 7.35 µM

**Q.** What about the CC50 [21, 32] of the same compound?
**A.** > 100 µM

**Q.** And the GI50 [22]?
**A.** 3.47 µM

**Q.** What about the LC50 [22] of the same compound?
**A.** 0.563 µM

**Q.** What about the TGI [22] of the same compound?
**A.** 12.3 µM

**Q.** What about the GI50 [23] of the same compound?
**A.** 10.4 µM

**Q.** What about the LC50 (50% cell kill) [23] of the same compound?
**A.** > 100 µM

**Q.** What about the TGI [23] of the same compound?
**A.** 86.4 µM

**Q.** And the GI50 [24]?
**A.** 4.03 µM

**Q.** And the TGI [24]?
**A.** 94.5 µM

**Q.** And the CC50 [24, 32]?
**A.** > 100 µM

**Q.** And the GI50 [25]?
**A.** 3.23 µM

**Q.** And the TGI [25]?
**A.** > 100 µM

**Q.** And the CC50 [25, 32]?
**A.** > 100 µM

**Q.** And the GI50 [26]?
**A.** 2.01 µM

**Q.** And the TGI [26]?
**A.** 7.78 µM

**Q.** What about the CC50 [26, 32] of the same compound?
**A.** 0.463 µM

**Q.** What about the GI50 [27] of the same compound?
**A.** 3.41 µM

**Q.** What about the LC50 (concentration giving 50% cell kill) [27] of the same compound?
**A.** > 100 µM

**Q.** What about the TGI [27] of the same compound?
**A.** 21 µM

**Q.** What about the GI50 [28] of the same compound?
**A.** 2.26 µM

**Q.** And the TGI [28]?
**A.** 9.76 µM

**Q.** And the CC50 [28, 32]?
**A.** 0.858 µM

**Q.** And the GI50 [29]?
**A.** 3.4 µM

**Q.** What about the TGI [29] of the same compound?
**A.** > 100 µM

**Q.** And the CC50 [29, 32]?
**A.** > 100 µM

**Q.** What about the GI50 [30] of the same compound?
**A.** 2.48 µM

**Q.** What about the TGI [30] of the same compound?
**A.** 8.98 µM

**Q.** And the CC50 [30, 32]?
**A.** > 100 µM

**Q.** And the GI50 [31]?
**A.** 4.97 µM

**Q.** What about the TGI [31] of the same compound?
**A.** 22.9 µM

**Q.** What about the CC50 [31, 32] of the same compound?
**A.** 0.967 µM
